Laboratory results taken from publication PMC3180826 (ACS chemical neuroscience, 2010).
Residue numbers refer to the chain shown, from its start.

How the values were obtained:
[1] = target: T1, rM1 K392D (Rattus norvegicus, UniProt P08482, K392D); test: Calcium mobilization, rM1 K392D mutant CHO-K1 cells; type: cell-based; conditions: compared with wt rM1
T1 sequence (P08482 1-460 K392D): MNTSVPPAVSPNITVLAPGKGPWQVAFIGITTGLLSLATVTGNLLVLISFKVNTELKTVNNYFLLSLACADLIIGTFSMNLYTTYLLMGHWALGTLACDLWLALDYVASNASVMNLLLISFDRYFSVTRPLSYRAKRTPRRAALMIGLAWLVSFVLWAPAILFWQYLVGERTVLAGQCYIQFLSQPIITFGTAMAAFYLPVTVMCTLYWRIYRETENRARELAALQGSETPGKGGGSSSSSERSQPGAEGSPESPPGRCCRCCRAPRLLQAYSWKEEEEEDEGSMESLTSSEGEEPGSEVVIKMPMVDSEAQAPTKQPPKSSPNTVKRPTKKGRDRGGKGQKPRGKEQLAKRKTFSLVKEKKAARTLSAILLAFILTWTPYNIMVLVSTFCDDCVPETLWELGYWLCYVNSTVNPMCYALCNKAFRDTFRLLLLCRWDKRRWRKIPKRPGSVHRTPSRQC
How it was run: (§1)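 CHO-K1 cells were transiently transfected overnight at 37 °C with 10 μg of mutant rat M1 cDNA in pcDNA3.1+ using Fugene 6, then plated for the calcium assay. They were loaded with 2 μM Fluo-4 AM for 1 h at 37 °C in HEPES/probenecid-buffered HBSS, pH 7.4. Test compound dose–response series were added at 19 s. Calcium mobilization was measured as fluorescence increase over basal.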

[2] = target: T2, rM1 E397D (Rattus norvegicus, UniProt P08482, E397D); test: Calcium mobilization, rM1 E397D mutant CHO-K1 cells; type: cell-based; conditions: compared with wt rM1
T2 sequence (P08482 1-460 E397D): T1 sequence (P08482 1-460 K392D) with D392K, E397D
How it was run: as §1

[3] = target: T3, rM1 EE397/401DD (Rattus norvegicus, UniProt P08482, E397D/E401D); test: Calcium mobilization, rM1 EE397/401DD double mutant CHO-K1 cells; type: cell-based; conditions: compared with wt rM1 and triple mutant
T3 sequence (P08482 1-460 E397D/E401D): T1 sequence (P08482 1-460 K392D) with D392K, E397D, E401D

[4] = target: T4, M1 (Rattus norvegicus, UniProt P08482); test: [3H]-NMS competition binding, M1 CHO membranes; conditions: concentrations well above those required to fully activate M1
T4 sequence (P08482 1-460): T1 sequence (P08482 1-460 K392D) with D392K

[5] = target: T5, rM1 E401H (Rattus norvegicus, UniProt P08482, E401H); test: Calcium mobilization, rM1 E401H mutant CHO-K1 cells; type: cell-based
T5 sequence (P08482 1-460 E401H): T1 sequence (P08482 1-460 K392D) with D392K, E401H
How it was run: as §1

## CCOC(=O)N1CCC(NCCNC(=O)c2ccccc2)CC1 [VU0184670, ethyl 4-(2-benzamidoethylamino)piperidine-1-carboxylate]
[1]
  functional activity at K392D mutant: comparable results to wt rM1
[2]
  functional potency at E397D mutant: Not much potency appeared to be lost
[3]
  functional potency and efficacy at EE397/401DD double mutant: decrease the potency and efficacy further toward the levels observed with the triple mutant
[4]
  reduction of [3H]-NMS binding to M1: did not reduce
[5]
  EC50: 1210 nM
[5]; CHO-K1, read-out: E401H mutant Emax
  Emax: 29.4%
